One block for each compound: values may come before it. Calls of active or inactive are those of the source. No cut-off for these calls is given here.
Experiments:
[1] = Inhibition of beta-lactamase NDM1 (unknown origin) expressed in Escherichia coli BL21(DE3) using cefotaxime/nitrocefin as substrate by measuring substrate hydrolysis at 200 uM by spectrophotometric analysis
[2] = Inhibition of beta-lactamase VIM-4 (unknown origin) expressed in Escherichia coli LZ2310 assessed as potentiation of ampicillin antibacterial activity by measuring ampicillin induced diameter of inhibition zone at 40 uM incubated for 18 hrs by disk diffusion method (reference value: 6 mm)
Procedure, shortened: (§1)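 Efflux-deficient E. coli LZ2310 (NorE, MdfA, AcrA knocked out) carrying pLB-II with the cloned MBL gene. Mueller-Hinton, CLSI disk diffusion; antibiotic disks (30 µg cefoxitin for VIM-2, 10 µg ampicillin for VIM-4, 30 µg ceftazidime for NDM-1/IMP-1) loaded with inhibitor in DMSO (≤15 µL). Zone diameter after 18 h, 35 ± 1 °C; DMSO and 220 µg EDTA controls. Triplicate.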

[3] = Inhibition of beta-lactamase IMP-1 (unknown origin) expressed in Escherichia coli BL21(DE3) using imipenem as substrate by measuring substrate hydrolysis by spectrophotometric analysis
Procedure, shortened: (§2)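 Purified enzyme (overproduced in E. coli BL21(DE3), pET-9a; ion-exchange and gel filtration), 1-70 nM final. Reporter substrate 150 μM imipenem, read at 300 nm, 30 °C, 50 mM HEPES pH 7.5. Single-point screen at 100 or 200 μM; Ki from v0/vi vs [I] (0.5–1,000 μM final) assuming competitive inhibition, or Dixon plot. Triplicate.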

[4] = Inhibition of beta-lactamase NDM1 (unknown origin) expressed in Escherichia coli BL21(DE3) using cefotaxime/nitrocefin as substrate by measuring substrate hydrolysis at 100 uM by spectrophotometric analysis
[5] = Inhibition of beta-lactamase IMP-1 (unknown origin) expressed in Escherichia coli LZ2310 assessed as potentiation of ceftazidime antibacterial activity by measuring ceftazidime induced diameter of inhibition zone at 40 uM incubated for 18 hrs by disk diffusion method (reference value: 9 mm); procedure, shortened: as §1
[6] = Inhibition of beta-lactamase L1 (unknown origin) expressed in Escherichia coli BL21(DE3) using nitrocefin as substrate by measuring substrate hydrolysis preincubated for 30 mins by spectrophotometric analysis
Procedure, shortened: (§3)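 Enzyme 0.2–0.8 nM in 25 mM HEPES pH 7.5 with 50 μM ZnCl2 final, pre-incubated 30 min at 21 °C with inhibitor (100 μM screen). Nitrocefin 100 μM final, read at 482 nm, 30 °C. Residual activity vs three uninhibited samples; Ki (1–100 μM inhibitor) from Hanes linearization, competitive model. Triplicate.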

[7] = Inhibition of beta-lactamase VIM2 (unknown origin) expressed in Escherichia coli BL21(DE3) using imipenem as substrate by measuring substrate hydrolysis at 100 uM by spectrophotometric analysis; procedure, shortened: as §2
[8] = Inhibition of beta-lactamase CphA (unknown origin) expressed in Escherichia coli BL21(DE3) using imipenem as substrate by measuring substrate hydrolysis by spectrophotometric analysis
Procedure, shortened: (§4)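 Enzyme 0.2–0.8 nM in 15 mM cacodylate pH 6.5, no added zinc, pre-incubated 30 min at 21 °C with inhibitor (100 μM screen). Imipenem substrate added from 10 mM stock; hydrolysis at 300 nm, 30 °C. Residual activity vs three uninhibited samples; Ki (1–100 μM inhibitor) by Hanes linearization, competitive model. Triplicate.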

[9] = Inhibition of beta-lactamase VIM2 (unknown origin) expressed in Escherichia coli BL21(DE3) using imipenem as substrate by measuring substrate hydrolysis at 200 uM by spectrophotometric analysis; procedure, shortened: as §2
[10] = Inhibition of beta-lactamase VIM4 (unknown origin) expressed in Escherichia coli BL21(DE3) using imipenem as substrate by measuring substrate hydrolysis at 100 uM by spectrophotometric analysis; procedure, shortened: as §2
[11] = Inhibition of beta-lactamase CphA (unknown origin) expressed in Escherichia coli BL21(DE3) using imipenem as substrate by measuring substrate hydrolysis at 100 uM by spectrophotometric analysis; procedure, shortened: as §4
[12] = Inhibition of beta-lactamase VIM4 (unknown origin) expressed in Escherichia coli BL21(DE3) using imipenem as substrate by measuring substrate hydrolysis by spectrophotometric analysis; procedure, shortened: as §2
[13] = Inhibition of beta-lactamase CphA (unknown origin) expressed in Escherichia coli BL21(DE3) using imipenem as substrate by measuring substrate hydrolysis at 200 uM by spectrophotometric analysis
[14] = Inhibition of beta-lactamase L1 (unknown origin) expressed in Escherichia coli BL21(DE3) using nitrocefin as substrate by measuring substrate hydrolysis at 200 uM preincubated for 30 mins by spectrophotometric analysis
[15] = Inhibition of beta-lactamase VIM4 (unknown origin) expressed in Escherichia coli BL21(DE3) using imipenem as substrate by measuring substrate hydrolysis at 200 uM by spectrophotometric analysis; procedure, shortened: as §2
[16] = Inhibition of beta-lactamase L1 (unknown origin) expressed in Escherichia coli BL21(DE3) using nitrocefin as substrate by measuring substrate hydrolysis at 100 uM preincubated for 30 mins by spectrophotometric analysis; procedure, shortened: as §3
[17] = Inhibition of beta-lactamase NDM-1 (unknown origin) expressed in Escherichia coli LZ2310 assessed as potentiation of ceftazidime antibacterial activity by measuring ceftazidime induced diameter of inhibition zone at 40 uM incubated for 18 hrs by disk diffusion method (reference value: 15 mm); procedure, shortened: as §1
[18] = Inhibition of beta-lactamase IMP-1 (unknown origin) expressed in Escherichia coli BL21(DE3) using imipenem as substrate by measuring substrate hydrolysis at 100 uM by spectrophotometric analysis; procedure, shortened: as §2
[19] = Inhibition of beta-lactamase NDM1 (unknown origin) expressed in Escherichia coli BL21(DE3) using cefotaxime/nitrocefin as substrate by measuring substrate hydrolysis by spectrophotometric analysis
Procedure, shortened: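 His-tagged enzyme from E. coli BL21(DE3) pET-15b, affinity-purified, 1-70 nM final. Reporter substrate 120 μM cefotaxime (260 nm) or 100 μM nitrocefin (482 nm), 30 °C, 50 mM HEPES pH 7.5. Inhibitor 0.5–1,000 μM final; competitive Ki from v0/vi vs [I] slope or Dixon plot. Triplicate.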

[20] = Inhibition of beta-lactamase IMP-1 (unknown origin) expressed in Escherichia coli BL21(DE3) using imipenem as substrate by measuring substrate hydrolysis at 200 uM by spectrophotometric analysis; procedure, shortened: as §2
[21] = Inhibition of beta-lactamase VIM2 (unknown origin) expressed in Escherichia coli BL21(DE3) using imipenem as substrate by measuring substrate hydrolysis by spectrophotometric analysis; procedure, shortened: as §2
[22] = Inhibition of beta-lactamase VIM-2 (unknown origin) expressed in Escherichia coli LZ2310 assessed as potentiation of cefoxitin antibacterial activity by measuring cefoxitin induced diameter of inhibition zone at 40 uM incubated for 18 hrs by disk diffusion method (reference value: 14 mm); procedure, shortened: as §1

Structure (SMILES): S=c1[nH]nc(CC(c2ccccc2)c2ccccc2)n1/N=C/c1ccc(OCc2ccccc2)cc1
inhibition [14]: inactive
inhibition [15]: inactive
inhibition [11]: 30%
inhibition [7]: inactive
inhibition [16]: inactive
inhibition [9]: inactive
inhibition [10]: inactive
inhibition zone (IZ) [17]: 15 mm
inhibition [18]: 30%

Structure (SMILES): Oc1ccc(/C=N/n2c(Cc3ccccc3)n[nH]c2=S)c(O)c1
inhibition [1]: inactive
inhibition [4]: inactive
inhibition [11]: inactive
inhibition [7]: 30%
inhibition [16]: 46%
inhibition [10]: 47%
inhibition [18]: 37%
inhibition [13]: inactive

Structure (SMILES): S=c1[nH]nc(-c2ccc(Cl)cc2)n1/N=C/c1ccc(OCc2ccccc2)cc1
inhibition [15]: inactive
inhibition [7]: inactive
inhibition [16]: 40%
inhibition [9]: inactive
inhibition [10]: inactive
Ki [19]: 4.1 µM
inhibition zone (IZ) [17]: 15 mm
inhibition [20]: inactive
inhibition [18]: inactive

Structure (SMILES): O=C(O)c1ccccc1/C=N/n1c(-c2ccccn2)n[nH]c1=S
inhibition [1]: 60%
inhibition [14]: inactive
inhibition [11]: inactive
inhibition [7]: inactive
inhibition [16]: inactive
inhibition [9]: inactive
inhibition [10]: 62%
inhibition [20]: inactive
inhibition [18]: inactive
inhibition [13]: inactive

Structure (SMILES): S=c1[nH]nc(-c2cccc3ccccc23)n1/N=C/c1ccc(OCc2ccccc2)cc1
inhibition [1]: inactive
Ki [3]: 0.1 µM
inhibition [4]: inactive
inhibition zone (IZ) [5]: 9 mm
Ki [6]: 30 µM
inhibition zone (IZ) [22]: 14 mm
inhibition [7]: inactive
Ki [8]: 4 µM
inhibition [9]: inactive
Ki [12]: 2.4 µM

Structure (SMILES): Oc1ccc(/C=N/n2c(CC(c3ccccc3)c3ccccc3)n[nH]c2=S)c(O)c1
inhibition [15]: inactive
inhibition [11]: inactive
inhibition [16]: 35%
inhibition [10]: inactive
inhibition [18]: 35%
inhibition [13]: inactive

Structure (SMILES): Cc1ccccc1-c1n[nH]c(=S)n1/N=C/c1cccc(-c2cccc(C(=O)O)c2)c1
inhibition [1]: inactive
inhibition zone (IZ) [2]: 6 mm
Ki [3]: 9 µM
inhibition [4]: inactive
inhibition zone (IZ) [5]: 9 mm
Ki [21]: 1.1 µM
Ki [6]: 0.9 µM
inhibition zone (IZ) [22]: 14 mm
Ki [8]: 40 µM
Ki [12]: 0.3 µM

Structure (SMILES): Cc1ccccc1-c1n[nH]c(=S)n1/N=C/c1ccccc1[N+](=O)[O-]
inhibition [1]: inactive
inhibition zone (IZ) [2]: 6 mm
Ki [3]: 11 µM
inhibition [4]: inactive
inhibition zone (IZ) [5]: 9 mm
Ki [6]: 30 µM
inhibition [7]: inactive
Ki [8]: 5 µM
inhibition [9]: inactive
Ki [12]: 2.4 µM

Structure (SMILES): COc1ccc(/C=N/n2c(-c3ccccc3C)n[nH]c2=S)c(O)c1
Ki [3]: 9 µM
inhibition [4]: 32%
inhibition zone (IZ) [5]: 9 mm
inhibition [7]: 58%
Ki [8]: 32 µM
inhibition [16]: 55%
inhibition [10]: 55%

More lines, main results first:

inhibition [1]: inactive
inhibition zone (IZ) [2]: 6 mm
inhibition [4]: inactive
inhibition zone (IZ) [5]: 10 mm
inhibition [7]: inactive
inhibition [9]: inactive
inhibition [10]: 32%
Structure (SMILES): Oc1ccc(/C=N/n2c(-c3cccc4ccccc34)n[nH]c2=S)c(O)c1
Ki [3]: 10 µM
Ki [6]: 2 µM
Ki [8]: 4 µM

inhibition zone (IZ) [2]: 6 mm
inhibition [11]: inactive
inhibition zone (IZ) [5]: 9 mm
inhibition [7]: inactive
inhibition [9]: inactive
inhibition [13]: inactive
Structure (SMILES): S=c1[nH]nc(-c2cc(Cl)cc(Cl)c2)n1/N=C/c1ccc(OCc2ccccc2)cc1
Ki [3]: 0.1 µM
Ki [6]: 18 µM
Ki [12]: 0.6 µM

inhibition [1]: inactive
inhibition [4]: inactive
inhibition [14]: inactive
inhibition [15]: inactive
inhibition [11]: inactive
inhibition [7]: inactive
inhibition [16]: inactive
inhibition [9]: inactive
inhibition [10]: inactive
inhibition [18]: 60%
inhibition [13]: inactive
Structure (SMILES): S=c1[nH]nc(-c2ccccc2)n1/N=C/c1ccccc1

inhibition [11]: inactive
inhibition [16]: 54%
inhibition [10]: 63%
inhibition zone (IZ) [17]: 15 mm
inhibition [18]: 67%
inhibition [13]: inactive
Structure (SMILES): Oc1ccc(/C=N/n2c(-c3ccc(Cl)cc3)n[nH]c2=S)c(O)c1
Ki [19]: 3.1 µM

inhibition [1]: inactive
inhibition [4]: inactive
inhibition zone (IZ) [5]: 9 mm
inhibition zone (IZ) [22]: 14 mm
inhibition [16]: 59%
inhibition [10]: 57%
Structure (SMILES): Cc1ccccc1-c1n[nH]c(=S)n1/N=C/c1ccc(C(=O)O)cc1
Ki [3]: 11 µM
Ki [21]: 11 µM
Ki [8]: 31 µM

inhibition [1]: inactive
inhibition [4]: inactive
inhibition [14]: inactive
inhibition [11]: inactive
inhibition [7]: 62%
inhibition [16]: inactive
inhibition [10]: 38%
inhibition [18]: 41%
inhibition [13]: inactive
Structure (SMILES): Cc1ccccc1-c1n[nH]c(=S)n1/N=C/c1ccccc1O

inhibition [1]: 50%
inhibition [11]: inactive
inhibition [16]: 32%
inhibition [10]: 73%
inhibition [18]: 45%
inhibition [13]: inactive
Structure (SMILES): O=C(O)c1ccccc1/C=N/n1c(-c2ccncc2)n[nH]c1=S

inhibition zone (IZ) [5]: 9 mm
inhibition zone (IZ) [22]: 14 mm
inhibition zone (IZ) [17]: 15 mm
inhibition [20]: inactive
inhibition [18]: inactive
Structure (SMILES): O=C(O)c1ccccc1/C=N/n1c(C(c2ccccc2)c2ccccc2)n[nH]c1=S
Ki [6]: 0.1 µM
Ki [8]: 13 µM
Ki [19]: 4.1 µM
Ki [12]: 9 µM

inhibition [1]: inactive
inhibition [4]: inactive
inhibition [11]: inactive
inhibition [7]: 30%
inhibition [16]: 40%
inhibition [10]: 60%
inhibition [18]: 33%
inhibition [13]: inactive
Structure (SMILES): Oc1ccc(/C=N/n2c(COc3ccc4ccccc4c3)n[nH]c2=S)c(O)c1
